Here are results for 26 molecules from ChEMBL document CHEMBL2401620, “Molecular design, synthesis and biological evaluation of BP-O-DAPY and O-DAPY derivatives as non-nucleoside HIV-1 reverse transcriptase inhibitors” (Eur J Med Chem, 2013).

A word on the pEC50: it is the negative decadic logarithm of the EC50, by convention in mol/L. Broadly, the CC50 is the concentration at which the toxic effect on the cells reaches its halfway point. Read a low CC50 as greater toxicity to the cells. As a reminder, the pIC50 is the IC50 on a negative log10 scale, so that one unit is a factor of ten.

Data set [1] concerns Human immunodeficiency virus 1. Briefly: Antiviral activity against HIV1 3B infected in human MT4 cells assessed as inhibition of virus-induced cytopathic effect after 5 days by MTT assay. Format: functional, organism-based. Particulars: Human immunodeficiency virus 1, 3B, MT4, 120 h. A digest of the protocol:
(§1)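 MT-4 cells, spun 5 min at 220 g, resuspended at 6 × 10⁵ cells/mL, infected with virus stock at 100-300 CCID50. Serial 5-fold compound dilutions were added at the start, in triplicate wells. After 5 days, viability was read by MTT reduction at 540 and 690 nm.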
(Cytopathic effects are the visible damage that an infection or toxin causes in cultured cells.)

For data set [2], the system named is Human immunodeficiency virus 2. The experiment in a line: Antiviral activity against HIV2 ROD infected in human MT4 cells assessed as inhibition of virus-induced cytopathic effect after 5 days by MTT assay. Format: functional, organism-based. The following applies: Human immunodeficiency virus 2, ISOLATE ROD, MT4, 120 h. A digest of the protocol:
as §1

A short description of data set [3]: Cytotoxicity against human MT4 cells after 5 days by MTT assay. Format: cell-based. In a few lines: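 Mock-infected MT-4 cells at 6 × 10⁵ cells/mL received medium instead of virus, with serial 5-fold compound dilutions in triplicate. After 5 days, viability was read by MTT at 540 and 690 nm.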
For orientation: Tetrazolium dyes change colour on reduction, which living cells bring about.

A short description of data set [4]: Selectivity index, ratio of CC50 for human MT4 cells to EC50 for HIV1 3B. Format: toxicity, cell-based. The following applies: read-out: Ratio CC50/EC50. A digest of the protocol:
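SI is CC50 in mock-infected MT-4 cells divided by EC50 against HIV-1 IIIB. Both come from the same 5-day MTT assay, with serial 5-fold dilutions in triplicate wells.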

Data set [5] has as its system Human immunodeficiency virus 1. The experiment in a line: Antiviral activity against HIV1 RES056 expressing RT K103N/Y181C mutant infected in human MT4 cells assessed as inhibition of virus-induced cytopathic effect after 5 days by MTT assay. Format: functional, organism-based. Particulars: Human immunodeficiency virus 1, RES056, MT4, 120 h. A digest of the protocol: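 MT-4 cells, exponentially growing, spun 5 min at 220 g and resuspended at 6 × 10⁵ cells/mL, then infected with 100-300 CCID₅₀ virus stock. Serial 5-fold compound dilutions were added from 10× stocks, in triplicate alongside mock-infected wells. Viability was read by MTT at 540 and 690 nm. EC₅₀ is the concentration giving 50% protection from cytopathic effect, using median OD of three wells.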

For data set [6], the target named is Human immunodeficiency virus type 1 reverse transcriptase (Human immunodeficiency virus 1, UniProt Q72547, K103N/Y181C). Briefly: Inhibition of HIV RT K103N/Y181C mutant by cell based assay. A digest of the protocol: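 Serial 5-fold compound dilutions in triplicate wells, with parallel mock-infected wells. After 5 days, viability was read by MTT reduction at 540 and 690 nm. The median OD of three wells gave EC₅₀, the concentration giving 50% protection from viral cytopathic effect.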

Data set [7] has as its target Human immunodeficiency virus type 1 reverse transcriptase (Human immunodeficiency virus 1, UniProt Q72547). Briefly: Inhibition of recombinant wild type HIV1 RT using poly(rA)/oligo(dT)16 as template after 40 mins by spectrofluorometric analysis.
For data set [8], the system named is Human immunodeficiency virus 1. The experiment in a line: Ratio of nevirapine EC50 to compound EC50 for HIV1 3B. Format: functional.
Data set [9] has as its system Human immunodeficiency virus 1. The experiment in a line: Ratio of delavirdine EC50 to compound EC50 for HIV1 3B. Format: functional.

pEC50, pIC50: −log10 of the molar value.

Consider `COc1ccc(C(=O)c2ccccc2)c(Oc2cc(C)nc(Nc3ccc(C#N)cc3)n2)c1`, for which the negative-log EC50 (pEC50) in [1], in [2] and in data set [5] was under 5.31 each time. For the same molecule, in data set [3], the half-maximal cytotoxic concentration (CC50) at 120 h was determined as 4.9 µM. Further, the selectivity ratio in data set [4] is under 1.
`Cc1ccc(C(=O)c2cc(Cl)ccc2Oc2nc(Nc3ccc(C#N)cc3)ncc2C)cc1`: the pEC50 in [1] was 5.42; in data set [2], under 6.08; in data set [5], under 6.08. In data set [3], the 50% cytotoxic concentration (CC50) at 120 h was at least 0.83 µM. The selectivity ratio in data set [4] was under 1.
`Cc1cc(/C=C/C#N)cc(C)c1Nc1ccnc(Nc2ccc(C#N)cc2)n1` [RILPIVIRINE] had a negative logarithm of the EC50 (pEC50) in data set [6] of 9.10.
With `Cc1cn([C@H]2C[C@H](N=[N+]=[N-])[C@@H](CO)O2)c(=O)[nH]c1=O` [ZIDOVUDINE], the pEC50 in [1], in data set [2] and in data set [5] was 8.00 in each case. This molecule also gave a cytotoxic concentration (CC50) at 120 h in data set [3] of over 93.5 µM. Moreover, the selectivity ratio in data set [4] was over 14400.
Consider `Cc1cnc(Nc2ccc(C#N)cc2)nc1Oc1ccc(OCc2ccccc2)cc1`, for which the pEC50 in data set [1], in data set [2] and in [5] was under 3.77 each time. Also, it took 170 µM to reach half-maximal cytotoxicity in [3] (CC50 at 120 h). The selectivity ratio in data set [4] was found to be 29.
In the case of `COc1ccc(C(=O)c2ccccc2)c(Oc2nc(Nc3ccc(C#N)cc3)ncc2C)c1`, the negative logarithm of the EC50 (pEC50) in [1] was at most 5.45; in data set [2] it was under 5.13; in [5], under 5.13. Moreover, the CC50 at 120 h in data set [3] turned out to be 7.42 µM. In data set [4], the selectivity ratio is at most 2.
With `Cc1cnc(Nc2ccc(C#N)cc2)nc1Oc1ccc(C(=O)c2ccc(O)cc2)cc1`, in data set [7], the pIC50 was 5.28. In addition, the results for the negative-log EC50 (pEC50) in data set [1], in data set [2] and in data set [5] were 5.44, under 3.53 and under 3.53, respectively. Besides, in data set [3], the CC50 at 120 h is over 296 µM. In addition, the selectivity ratio in data set [4] was over 82.
`COCCc1ccc(Oc2ccnc(Nc3ccc(C#N)cc3)n2)cc1`: the pIC50 in data set [7] is 5.57. The pEC50 in data set [1] was 6.59; in [2], at most 4.34; in data set [5] it was at most 4.03. In data set [3], this molecule yielded a CC50 at 120 h of 93.2 µM. The selectivity ratio in data set [4] amounted to 359.
Consider `CC(C)Nc1cccnc1N1CCN(C(=O)c2cc3cc(NS(C)(=O)=O)ccc3[nH]2)CC1` [DELAVIRDINE], for which the figures for the pEC50 in data set [1], in data set [2] and in [5] were 6.96, under 4.44 and under 4.44, respectively. In data set [3], this molecule returned a CC50 at 120 h of over 36.2 µM.
`Cc1cc(Oc2ccc(Cl)cc2C(=O)c2ccccc2C)nc(Nc2ccc(C#N)cc2)n1`: the negative logarithm of the EC50 (pEC50) in [1], in data set [2] and in data set [5] was under 5.37 each time. This molecule showed a CC50 at 120 h in data set [3] of 4.24 µM. Further, the selectivity ratio in [4] was under 1.
In the case of `Cc1cc(Oc2ccc(C(=O)c3ccc(O)cc3)cc2)nc(Nc2ccc(C#N)cc2)n1`, in data set [7], the pIC50 was 4.77. The pEC50 in data set [1] was at most 5.29; in data set [2], under 4.49; in data set [5] it was under 4.49. Further, the CC50 at 120 h in data set [3] is 32 µM. Further, in data set [4], the selectivity ratio is at most 6.
Consider `Cc1ccccc1C(=O)c1cc(Cl)ccc1Oc1nc(Nc2ccc(C#N)cc2)ncc1C`, for which, in [7], the negative logarithm of the IC50 (pIC50) is 5.28. In addition, the figures for the pEC50 in [1], in data set [2] and in data set [5] were 5.96, under 4.62 and under 4.62, respectively. In [3], the CC50 at 120 h was determined as 24.2 µM. In [4], the selectivity ratio was 22.
For `COCCc1ccc(Oc2cc(C)nc(Nc3ccc(C#N)cc3)n2)cc1`, in data set [7], the pIC50 was 4.93. The values for the negative-log EC50 (pEC50) in data set [1], in data set [2] and in data set [5] were 6.10, under 4.86 and under 4.86, respectively. The molecule also returned a CC50 at 120 h in [3] of 13.8 µM. The selectivity ratio in data set [4] is 18.
On to `Cc1ccc(C(=O)c2cc(Cl)ccc2Oc2cc(C)nc(Nc3ccc(C#N)cc3)n2)cc1`, for which the pEC50 in data set [1], in data set [2] and in data set [5] was under 4.58 throughout. The midpoint of cytotoxicity in data set [3], the CC50 at 120 h, lay at 26.6 µM. Also, the selectivity ratio in [4] was under 1.
With `Cc1cc(C)cc(C(=O)c2cc(Cl)ccc2Oc2nc(Nc3ccc(C#N)cc3)ncc2C)c1`, the negative-log IC50 (pIC50) in [7] was 5.51. Moreover, the negative-log EC50 (pEC50) in data set [1] is 5.83; in [2] it was under 4.87; in data set [5], under 4.87. Moreover, the CC50 at 120 h in [3] came to 13.4 µM. Besides, in data set [4], the selectivity ratio turned out to be 9.
Take `N#Cc1ccc(Nc2nccc(Oc3ccc(C(=O)c4ccc(O)cc4)cc3)n2)cc1`: the negative-log IC50 (pIC50) in data set [7] is 5.15. In addition, the negative-log EC50 (pEC50) in data set [1] was 5.57; in data set [2], under 4.71; in [5], under 4.71. Also, the CC50 at 120 h in [3] came to 19.4 µM. Besides, in [4], the selectivity ratio is 7.
`Cc1ccnc2c1NC(=O)c1cccnc1N2C1CC1` [NEVIRAPINE]: the values for the pEC50 in data set [2] and in [5] were under 4.82 and 5.29, respectively. Also, the CC50 at 120 h in data set [3] is over 15 µM.
In the case of `O=C1Nc2ccc(Cl)cc2[C@@](C#CC2CC2)(C(F)(F)F)O1` [EFAVIRENZ], the negative logarithm of the EC50 (pEC50) in data set [1] was 8.00; in [2], under 5.20. Moreover, the half-maximal cytotoxic concentration (CC50) at 120 h in data set [3] is over 6.34 µM.
For `Cc1cc(C)cc(C(=O)c2cc(Cl)ccc2Oc2cc(C)nc(Nc3ccc(C#N)cc3)n2)c1`, the pEC50 in data set [1], in [2] and in data set [5] was under 4.43 in each case. The same molecule returned a cytotoxic concentration (CC50) at 120 h in data set [3] of 37.1 µM. In data set [4], the selectivity ratio was under 1.
For `Cc1cc(Oc2ccc(OCc3ccccc3)cc2)nc(Nc2ccc(C#N)cc2)n1`, in data set [7], the pIC50 is 4.76. Further, the figures for the pEC50 in data set [1], in [2] and in [5] were 5.37, under 4.56 and under 4.56, respectively. For the same molecule, in data set [3], half-maximal cytotoxicity (CC50 at 120 h) was put at 27.7 µM. Further, in data set [4], the selectivity ratio was 6.
Turning to `N#Cc1ccc(Nc2nccc(Oc3ccc(OCc4ccccc4)cc3)n2)cc1`, in data set [7], the negative-log IC50 (pIC50) is 4.51. Besides, the pEC50 in data set [1] was 4.34; in data set [2], under 3.50; in data set [5], under 3.50. Also, the half-maximal cytotoxic concentration (CC50) at 120 h in data set [3] is over 317 µM. In addition, in data set [4], the selectivity ratio is over 7.
`COCCc1ccc(Oc2nc(Nc3ccc(C#N)cc3)ncc2C)cc1`: in data set [7], the negative logarithm of the IC50 (pIC50) was 5.90. Also, the negative logarithm of the EC50 (pEC50) is 7.22 in data set [1], under 3.46 in data set [2] and under 3.46 in data set [5]. Also, the 50% cytotoxic concentration (CC50) at 120 h in data set [3] was over 347 µM. Also, the “Ratio EC50” value in data set [8] and in data set [9] was 1.8 in each case. In addition, the selectivity ratio in data set [4] is over 6260.
`Cc1ccc(C(=O)c2cc(Cl)ccc2Oc2ccnc(Nc3ccc(C#N)cc3)n2)cc1`: the pEC50 in [1], in [2] and in data set [5] was under 5.77 in each case. The half-maximal cytotoxic concentration (CC50) at 120 h in data set [3] came to 1.71 µM. In addition, the selectivity ratio in data set [4] was under 1.
On to `Cc1ccccc1C(=O)c1cc(Cl)ccc1Oc1ccnc(Nc2ccc(C#N)cc2)n1`, for which, in data set [7], the pIC50 is 5.46. Besides, the values for the pEC50 in [1], in [2] and in data set [5] were 5.87, under 4.54 and under 4.54, respectively. Further, in data set [3], the CC50 at 120 h was determined as 28.8 µM. For the same molecule, the selectivity ratio in data set [4] is 21.
Turning to `COc1ccc(C(=O)c2ccccc2)c(Oc2ccnc(Nc3ccc(C#N)cc3)n2)c1`, the negative logarithm of the EC50 (pEC50) in [1], in [2] and in [5] was under 6.12 throughout. This molecule also registered a CC50 at 120 h in [3] of 0.76 µM. Moreover, in data set [4], the selectivity ratio was under 1.
With `Cc1cc(C)cc(C(=O)c2cc(Cl)ccc2Oc2ccnc(Nc3ccc(C#N)cc3)n2)c1`, the pIC50 in data set [7] is 5.49. Moreover, the negative logarithm of the EC50 (pEC50) in data set [1] was 6.10; in data set [2], under 4.54; in data set [5] it was under 4.54. Also, the 50% cytotoxic concentration (CC50) at 120 h in data set [3] is 28.8 µM. In [4], the selectivity ratio is 36.
